# Experimental data as given in ChEMBL document CHEMBL1142866, “Synthesis and preliminary evaluation of 18F- or 11C-labeled bicyclic nucleoside analogues as potential probes for imaging varicella-zoster virus thymidine kinase gene expression using positron emission tomography” (J Med Chem, 2007).
# Active and inactive are the calls of the source. The rule behind the calls is not given here.
# Legend:
# [1] = Inhibition of recombinant VZV TK assessed as [CH3-H3]dThd phosphorylation; parameters: species or system Human alphaherpesvirus 3
# In short: (§1)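 Purified recombinant VZV TK (7.75 ng), HSV-1 TK (226 ng) or cytosolic TK-1 (455 ng). Buffer: 50 mM Tris-HCl pH 8.0, 2.5 mM MgCl2, 10 mM DTT, 2.5 mM ATP, 1.0 mg/mL BSA, 10 mM NaF, 1 µM [CH3-3H]dThd final. Incubated 30 min at 37 °C (linear range) with graded compound concentrations. Product caught on DE-81 disks, washed, scintillation-counted. IC50 is 50% inhibition of dThd phosphorylation.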
# OST [2] = experiment: Cytotoxicity against OST cells expressing HSV1 TK; type: cell-based; conditions: human
# In short: (§2)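 OST TK- control cells and OST TK- cells expressing HSV-1 TK or VZV TK were cultured 5 days with graded compound concentrations. Cells were then trypsinized and counted on a Coulter counter. CC50 is the concentration in µM that reduces cell number by 50%.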
# OST [3] = experiment: Cytotoxicity against OST cells expressing VZV TK; type: cell-based; conditions: human; in short: as §2
# [4] = target: T1, Thymidine kinase, cytosolic (Homo sapiens, UniProt P04183); experiment: Inhibition of recombinant cytosolic TK-1 assessed as [CH3-H3]dThd phosphorylation; in short: as §1
# T1 sequence (P04183 whole entry): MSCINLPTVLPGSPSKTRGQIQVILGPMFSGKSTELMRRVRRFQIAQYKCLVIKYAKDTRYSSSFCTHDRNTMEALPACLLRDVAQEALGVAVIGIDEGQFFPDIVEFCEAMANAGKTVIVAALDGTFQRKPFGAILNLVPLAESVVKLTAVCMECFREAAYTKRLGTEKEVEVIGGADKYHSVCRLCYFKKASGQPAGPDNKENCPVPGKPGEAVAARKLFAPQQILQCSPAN
# Thymidine kinase = target: T2, Thymidine kinase (Human alphaherpesvirus 1, UniProt Q9QNF7); experiment: Inhibition of recombinant HSV-1 TK assessed as [CH3-H3]dThd phosphorylation; in short: as §1
# T2 sequence (Q9QNF7 whole entry): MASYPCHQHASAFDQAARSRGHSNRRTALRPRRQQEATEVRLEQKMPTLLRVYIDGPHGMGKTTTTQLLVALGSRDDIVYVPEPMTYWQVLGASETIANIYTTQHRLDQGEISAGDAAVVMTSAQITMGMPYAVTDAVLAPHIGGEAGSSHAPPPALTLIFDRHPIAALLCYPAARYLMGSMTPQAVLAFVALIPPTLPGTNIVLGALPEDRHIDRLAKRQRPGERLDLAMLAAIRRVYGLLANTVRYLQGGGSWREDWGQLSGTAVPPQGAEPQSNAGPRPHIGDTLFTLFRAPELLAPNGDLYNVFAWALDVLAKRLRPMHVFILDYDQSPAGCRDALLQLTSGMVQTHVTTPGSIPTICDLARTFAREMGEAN
# OST [5] = experiment: Cytostatic activity against OST TK-/HSV1 TK+ cells at 1.8 uM; type: functional, cell-based; conditions: Homo sapiens, tested as the 18F-labelled form; in short: as §2
# Brain [6] = experiment: Biodistribution in brain of NMRI mouse after 2 mins; type: ADME, organism-based; conditions: in vivo
# In short: (§3)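 Male NMRI mice (30-40 g) under ketamine/xylazine i.p. anesthesia received 0.1 mL of HPLC-purified 18F tracer (0.1 mCi/mL) or 11C tracer (1 mCi/mL) in water for injection via tail vein. Killed by decapitation at 2 or 60 min (n = 3 per time). Blood, organs and carcass weighed and gamma-counted. %ID = organ cpm/total cpm recovered. Blood mass taken as 7% of body mass. Mean ± SD.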
# [7] = Biodistribution in spleen/pancreas of NMRI mouse after 2 mins; type: ADME, organism-based; conditions: in vivo; in short: as §3
# Liver [8] = experiment: Biodistribution in liver of NMRI mouse assessed as standard uptake value after 60 mins; type: ADME, organism-based; conditions: in vivo, 1 h
# Heart [9] = experiment: Biodistribution in heart of NMRI mouse assessed as standard uptake value after 60 mins; type: ADME, organism-based; conditions: in vivo, 1 h
# [10] = Biodistribution in urine of NMRI mouse after 2 mins; type: ADME, organism-based; conditions: in vivo; in short: as §3
# [11] = Biodistribution in carcass of NMRI mouse after 60 mins; type: ADME, organism-based; conditions: in vivo, 1 h; in short: as §3
# Kidney [12] = experiment: Biodistribution in kidney of NMRI mouse after 2 mins; type: ADME, organism-based; conditions: in vivo; in short: as §3
# [13] = Drug uptake in human 293T cells transduced with VZV-tk gene after 3 hrs; type: ADME, cell-based; conditions: hek-293t
# In short: (§4)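 Lentivirally transduced 293T cells (VZV-tk or LacZ control) plated in triplicate at 200 000 cells/well. After 24 h, 0.25 mL fresh medium with 5 µCi of the 18F tracer (3 h) or 30 µCi of the 11C tracer (1 h) added; 37 °C, 5% CO2. Cells washed thrice with ice-cold PBS, lysed, gamma-counted. Uptake given as % total radioactivity per mg protein (Bio-Rad assay); n = 3, unpaired two-sided t-test.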
# [14] = Partition coefficient, log P at pH 7.4; type: physicochemical; conditions: octanol/water
# In short: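 HPLC-purified radiotracer partitioned between 1-octanol and 0.025 M phosphate buffer pH 7.4. Vortexed 2 min at room temperature, centrifuged 5 min, aliquots of both phases gamma-counted. P = octanol cpm/buffer cpm after density and mass correction; n = 6.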
# [15] = Ratio of drug uptake in LV-VZVTK-1-P transduced cells to LV-LacZ-I-P transduced 293T cells after 3 hrs; type: ADME, cell-based; conditions: human
# In short: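 Lentivirally transduced human embryonic kidney 293T cells (VZV-tk vs LacZ control), plated in triplicate at 200 000 cells/well. After 24 h, fresh medium with HPLC-purified [18F] tracer (5 µCi/well), 3 h at 37 °C, 5% CO2. Cells washed three times with ice-cold PBS and lysed. Lysate counted in a gamma counter. Uptake given as % total radioactivity per mg protein (Bio-Rad assay). Ratio is VZV-tk/LacZ; n=3, unpaired Student t-test.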
# [16] = Biodistribution in spleen/pancreas of NMRI mouse assessed as standard uptake value after 60 mins; type: ADME, organism-based; conditions: in vivo, 1 h
# Kidney [17] = experiment: Biodistribution in kidney of NMRI mouse assessed as standard uptake value after 2 mins; type: ADME, organism-based; conditions: in vivo
# Brain [18] = experiment: Biodistribution in brain of NMRI mouse after 60 mins; type: ADME, organism-based; conditions: in vivo, 1 h; in short: as §3
# Lung [19] = experiment: Biodistribution in lung of NMRI mouse after 2 mins; type: ADME, organism-based; conditions: in vivo; in short: as §3
# Kidney [20] = experiment: Biodistribution in kidney of NMRI mouse assessed as standard uptake value after 60 mins; type: ADME, organism-based; conditions: in vivo, 1 h
# [21] = Drug uptake in human 293T cells transduced with LacZ gene after 3 hrs; type: ADME, cell-based; conditions: hek-293t; in short: as §4
# [22] = Biodistribution in carcass of NMRI mouse after 2 mins; type: ADME, organism-based; conditions: in vivo; in short: as §3
# Brain [23] = experiment: Biodistribution in brain of NMRI mouse assessed as standard uptake value after 2 mins; type: ADME, organism-based; conditions: in vivo
# [24] = Biodistribution in spleen/pancreas of NMRI mouse after 60 mins; type: ADME, organism-based; conditions: in vivo, 1 h; in short: as §3
# Heart [25] = experiment: Biodistribution in heart of NMRI mouse after 60 mins; type: ADME, organism-based; conditions: in vivo, 1 h; in short: as §3
# Liver [26] = experiment: Biodistribution in liver of NMRI mouse after 2 mins; type: ADME, organism-based; conditions: in vivo; in short: as §3
# Lung [27] = experiment: Biodistribution in lung of NMRI mouse assessed as standard uptake value after 2 mins; type: ADME, organism-based; conditions: in vivo
# Lung [28] = experiment: Biodistribution in lung of NMRI mouse assessed as standard uptake value after 60 mins; type: ADME, organism-based; conditions: in vivo, 1 h
# Blood [29] = experiment: Biodistribution in blood of NMRI mouse after 2 mins; type: ADME, organism-based; conditions: in vivo; in short: as §3
# Blood [30] = experiment: Biodistribution in blood of NMRI mouse after 60 mins; type: ADME, organism-based; conditions: in vivo, 1 h; in short: as §3
# Heart [31] = experiment: Biodistribution in heart of NMRI mouse after 2 mins; type: ADME, organism-based; conditions: in vivo; in short: as §3
# [32] = Biodistribution in spleen/pancreas of NMRI mouse assessed as standard uptake value after 2 mins; type: ADME, organism-based; conditions: in vivo
# Liver [33] = experiment: Biodistribution in liver of NMRI mouse assessed as standard uptake value after 2 mins; type: ADME, organism-based; conditions: in vivo
# [34] = Biodistribution in urine of NMRI mouse after 60 mins; type: ADME, organism-based; conditions: in vivo, 1 h; in short: as §3
# Kidney [35] = experiment: Biodistribution in kidney of NMRI mouse after 60 mins; type: ADME, organism-based; conditions: in vivo, 1 h; in short: as §3
# Blood [36] = experiment: Biodistribution in blood of NMRI mouse assessed as standard uptake value after 60 mins; type: ADME, organism-based; conditions: in vivo, 1 h
# Intestine [37] = experiment: Biodistribution in intestine of NMRI mouse after 60 mins; type: ADME, organism-based; conditions: in vivo, 1 h; in short: as §3
# Blood [38] = experiment: Biodistribution in blood of NMRI mouse assessed as standard uptake value after 2 mins; type: ADME, organism-based; conditions: in vivo
# Lung [39] = experiment: Biodistribution in lung of NMRI mouse after 60 mins; type: ADME, organism-based; conditions: in vivo, 1 h; in short: as §3
# Liver [40] = experiment: Biodistribution in liver of NMRI mouse after 60 mins; type: ADME, organism-based; conditions: in vivo, 1 h; in short: as §3
# Brain [41] = experiment: Biodistribution in brain of NMRI mouse assessed as standard uptake value after 60 mins; type: ADME, organism-based; conditions: in vivo, 1 h
# Heart [42] = experiment: Biodistribution in heart of NMRI mouse assessed as standard uptake value after 2 mins; type: ADME, organism-based; conditions: in vivo
# Intestine [43] = experiment: Biodistribution in intestine of NMRI mouse after 2 mins; type: ADME, organism-based; conditions: in vivo; in short: as §3
compound,measurement,setting,value
O=c1nc2oc(-c3cccc(OCCF)c3)cc2cn1[C@H]1C[C@H](O)[C@@H](CO)O1,IC50,[1],53 µM
same,Activity,OST [2],Not Active
same,Activity,OST [3],Not Active
same,IC50,[4],> 500 µM
same,IC50,Thymidine kinase,> 500 µM
Nc1nc(=O)c2ncn(CCC(CO)CF)c2[nH]1 (centres undefined),IC50,[1],> 50 µM
same,Activity,OST [5],Active
Nc1nc2c(ncn2CCC(CO)CF)c(=O)[nH]1 (centres undefined),IC50,Thymidine kinase,9 µM
O=c1nc2oc(-c3cccc(OCC[18F])c3)cc2cn1[C@H]1C[C@H](O)[C@@H](CO)O1,Drug uptake,Brain [6],0 %ID
same,Drug uptake,[7],1.3 %ID
same,Drug uptake,Liver [8],0.7
same,Drug uptake,Heart [9],0
same,Drug uptake,[10],5.7 %ID
same,Drug uptake,[11],3.8 %ID
same,Drug uptake,Kidney [12],15.5 %ID
same,Drug uptake,[13],2.29%
same,logD,[14],1.24
same,uptake ratio at 3 h,[15],4.5
same,Drug uptake,[16],0.1
same,Drug uptake,Kidney [17],9
same,Drug uptake,Brain [18],0 %ID
same,Drug uptake,Lung [19],0.9 %ID
same,Drug uptake,Kidney [20],0.7
same,Drug uptake,[21],0.6%
same,Drug uptake,[22],27.2 %ID
same,Drug uptake,Brain [23],0.1
same,Drug uptake,[24],0.1 %ID
same,Drug uptake,Heart [25],0 %ID
same,Drug uptake,Liver [26],24.4 %ID
same,Drug uptake,Lung [27],1.1
same,Drug uptake,Lung [28],0
same,Drug uptake,Blood [29],6.2 %ID
same,Drug uptake,Blood [30],0.4 %ID
same,Drug uptake,Heart [31],0.3 %ID
same,Drug uptake,[32],1.4
same,Drug uptake,Liver [33],3.9
same,Drug uptake,[34],29.5 %ID
same,Drug uptake,Kidney [35],1.2 %ID
same,Drug uptake,Blood [36],0.1
same,Drug uptake,Intestine [37],60.5 %ID
same,Drug uptake,Blood [38],0.9
same,Drug uptake,Lung [39],0.1 %ID
same,Drug uptake,Liver [40],4.4 %ID
same,Drug uptake,Brain [41],0
same,Drug uptake,Heart [42],0.6
same,Drug uptake,Intestine [43],20.7 %ID
COc1cccc(-c2cc3cn([C@H]4C[C@H](O)[C@@H](CO)O4)c(=O)nc3o2)c1,IC50,[1],4.8 µM
same,Activity,OST [2],Not Active
same,Activity,OST [3],Not Active
same,IC50,[4],> 500 µM
same,IC50,Thymidine kinase,> 500 µM
O=c1nc2oc(-c3ccccc3F)cc2cn1C1C[C@H](O)[C@@H](CO)O1 (some centres undefined),IC50,[1],0.28 µM
same,IC50,[4],> 500 µM
same,IC50,Thymidine kinase,> 500 µM
